High-throughput results deposited in PubChem BioAssay by Johns Hopkins Ion Channel Center.
MrgX1 antagonist – antagonists of human MrgX1 receptor, primary screen, HEK293 cells, Fluo-4 calcium flux | Mas-related G-protein coupled receptor member X1 (Homo sapiens), Q96LB2 | BAM8-22 antagonism; active compounds read low | B-score at 10 µM | 310,000 compounds, 1.3% hits;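 active = calcium-response B-score plate-corrected more than 3 library SD below zero, starting fluorescence within 5 deviations, no agonist response on first addition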;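 also: peak minus trough fluorescence over baseline after final BAM8-22 challenge near maximal dose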
Target sequence (Q96LB2 whole entry, looked up): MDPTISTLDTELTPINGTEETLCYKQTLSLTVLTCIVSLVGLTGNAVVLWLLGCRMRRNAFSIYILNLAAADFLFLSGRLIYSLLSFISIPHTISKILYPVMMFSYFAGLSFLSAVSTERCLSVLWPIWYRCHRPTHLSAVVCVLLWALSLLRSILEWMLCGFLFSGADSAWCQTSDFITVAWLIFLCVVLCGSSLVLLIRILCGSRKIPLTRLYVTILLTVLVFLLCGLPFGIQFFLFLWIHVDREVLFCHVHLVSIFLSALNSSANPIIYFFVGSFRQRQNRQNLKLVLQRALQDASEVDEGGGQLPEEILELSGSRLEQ
MrgX1 agonist – agonists of human MrgX1 receptor, primary screen, HEK293 cells, Fluo-4 calcium flux; B-score at 10 µM; Mas-related G-protein coupled receptor member X1 (Homo sapiens), Q96LB2; Fluo-4 calcium fluorescence, agonist mode; active compounds read high; 310,000 compounds, 0.44% hits;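 active = calcium response B-score plate-corrected fluorescence ratio at least 3 library SD, with starting fluorescence B-score inside 5 SD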
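Test system: HEK293 cells stably expressing human MrgX1 receptor; amount: 15,000 cells per well; doses: compound delivered in addition one of three; times: overnight plating before 1 h dye loading; detection: Fluo-4 NW calcium-flux fluorescence, kinetic read; read-out basis: B-scored fluorescence response ratio; controls: positive and negative controls per plate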
RGS4 act – RGS4 potentiators or activators, primary screen, cell-based, HEK293 M3R inducible RGS4, calcium flux; carbachol calcium flux Fluo4; active compounds read low; B-score at 10 µM; 310,000 compounds, 0.92% hits;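 active = B-score of the integrated calcium signal more than 4 SD below the library mean, with starting fluorescence not abnormally high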;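 also: negative B-score means reduced calcium response which marks RGS4 activation or potentiation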
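Assay system: HEK293 FlpIn-TREx cells, stable M3R, doxycycline-inducible RGS4 / Probe or stimulus: carbachol, ECmax concentration / Times: overnight RGS4 induction, 30 min dye load 37 °C, 20 min compound RT / Signal: kinetic calcium fluorescence imaging with Fluo4-AM dye, 2 µM / Measure: Agonist-evoked peak-minus-minimum fluorescence over baseline, integrated ratio, B score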
RGS4 inh – RGS4 inhibitors, primary screen, cell-based, HEK293 M3R inducible RGS4, calcium flux | Regulator of G-protein signaling 4 (Homo sapiens), P49798 | Fluo-4 calcium flux; active compounds read high; triggered by carbachol at its EC20 | B-score at 10 µM | 310,000 compounds, 0.45% hits;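 active = B-score, a plate-corrected calcium signal, over three deviations above library mean, with baseline fluorescence within five deviations of library mean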;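 also: RGS4 expression induced by doxycycline in cells with stable M3 receptor; B-score is computed from the integrated fluorescence ratio over baseline after carbachol; higher B-score means a larger calcium signal and so more RGS4 inhibition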
MrgX1 PAM – positive allosteric modulators of MrgX1, primary screen, HEK293 cells, Fluo-4 calcium flux; Mas-related G-protein coupled receptor member X1 (Homo sapiens), Q96LB2; FDSS; active compounds read high; B-score at 10 µM; 310,000 compounds, 0.63% hits;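 active = plate-corrected calcium response at least 3 library SD above typical, normal starting fluorescence, not activating the receptor alone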;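 also: compound read alongside a low EC10 to EC30 dose of BAM8-22 agonist; peak minus trough fluorescence over baseline measured at the second addition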
An asterisk follows results filed as active; i = inactive; / = no result shown. In the library only some 3.5% were active in any assay of this set; here they are far more common.

SMILES	MrgX1 antagonist	MrgX1 agonist	RGS4 act	RGS4 inh	MrgX1 PAM
CC(NC(=O)C(c1ccccc1)c1ccccc1)C(=O)N1CCCCC1 (stereo not drawn)	i	i	i	i	i
O=C(O)CCCNc1c(C(=O)Nc2ccc(Cl)cc2)cc([N+](=O)[O-])cc1[N+](=O)[O-]	i	i	i	i	i
C=CCn1cc(CN2CCC(C(=O)Nc3cccc(-c4cccc(Cl)c4)c3)CC2)c(C)n1	i	i	i	i	i
C=CCc1ccc(OCCCCCN2CCOCC2)c(OC)c1	i	i	-7.5*	i	i
C=CCOc1ccc(/C=N/NC(=O)c2cc3c(OC)cc(OC)cc3[nH]2)cc1	i	i	-8.1*	i	i
O=C(CNC(=O)c1ccc(Br)o1)NCc1cccc(Cl)c1	i	i	i	i	i
CN1C2CCC1/C(=C\c1ccc(F)cc1)C(=O)/C2=C/c1ccc(F)cc1	i	i	i	i	7*
CC1(C)CC2CC(C)(CN2S(=O)(=O)c2ccc(C(=O)Nc3cc(S(=O)(=O)N4CCOCC4)ccc3Cl)cc2)C1 (stereo not drawn)	i	i	-7.2*	i	i
CC(C)c1ccc(S(=O)(=O)/N=C2/C=C(Sc3ncn[nH]3)C(=O)c3ccccc32)cc1	i	i	/	/	8.6*
CCn1nc(NC(=O)C(C)C)c2cc3cccc(C)c3nc21	i	i	i	i	i
N#C/C(=C\c1c(Cl)cccc1Cl)c1nc2ccccc2[nH]1	i	i	i	i	8.7*
COc1ccc(OC)c(NC(=O)c2cc(-c3cc(Cl)ccc3O)n[nH]2)c1	i	i	i	i	i
O=C(CNC1CC1)Nc1cc(C(F)(F)F)ccc1Cl	i	i	i	i	i
CN1CCN(C2=C(Cl)C(=O)N(c3ccc(Cl)cc3)C2=O)CC1	i	i	i	i	i
CNC(=O)CS(=O)CC(=O)Nc1cc(OCCOC)c(Cl)cc1Cl (stereo not drawn)	i	i	i	i	i
O=C(CN1CCCCCC1)N1c2ccccc2C=Cc2ccccc21	i	i	-7.6*	i	i
CSc1ccc(/C=C/C(=O)c2ccc(NC(C)=O)cc2)cc1	i	i	i	i	i
COc1ccc(CCNC(=O)CC2SC(=NCCc3ccccc3)NC2=O)cc1OC (stereo not drawn)	i	i	i	i	i
O=[N+]([O-])c1ccc(Sc2cccc[n+]2[O-])c2nonc12	/	/	-8.4*	i	/
Cc1ccc(S(=O)(=O)Nc2c(O)ccc3ccccc23)cc1	i	47*	i	i	i
CC(C)CCNC(=O)c1ccc(Cn2c(=S)[nH]c3ccccc3c2=O)cc1	i	i	i	i	i
CNC[C@@H](CC1CCCCC1)NC[C@H](CC(C)C)NCCc1cccc(C(F)(F)F)c1	i	i	-7.3*	i	i
O=C(/C=C/c1ccc(OC(F)F)cc1)Nc1cccc(S(=O)(=O)NC2=NCCCCC2)c1	-8.2*	i	i	i	i
COc1ccc(C(=O)N2CCC(C(=O)O)CC2)c2ccccc12	i	i	i	i	i
Cc1onc(-c2c(F)cccc2Cl)c1C(N)=S	i	i	i	i	i
Cc1c(NC(=O)CSCc2c(F)cccc2Cl)c(=O)n(-c2ccccc2)n1C	i	i	i	i	i
CC(C)Sc1nc(N2CCCC2)c2c(c1C#N)CC(C)(C)OC2	i	i	-7.2*	i	i
CCNC(=S)N/N=C(\C)c1ccc(Cl)s1	i	i	-7.1*	i	i
CCOC(=S)SCc1cn2cccc(C)c2n1	i	i	i	i	i
CCOC(=O)c1c(NC(=S)Nc2ccccc2)sc2c1CCN(CCc1ccccc1)C2	-5*	i	/	/	i
